{"source": "ChEMBL document CHEMBL3124905", "about": "“Isothiocoumarin-3-carboxylic acid derivatives: synthesis, anticancer and antitrypanosomal activity evaluation” (Eur J Med Chem, 2014)", "key": {"SF-268": {"test_system": "SF-268", "assay": "Anticancer activity against human SF268 cells assessed as cell growth at 100 uM after 48 hrs by SRB assay", "format": "functional", "details": "SF-268, 48 h, read-out: Activity", "procedure,_shortened": "(§1)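 NCI one-dose primary screen on a three-line panel (breast MCF7, lung NCI-H460, CNS SF-268). Cells were inoculated and preincubated 24–48 h, then exposed to a single concentration of 10−4 M for 48 h. The endpoint was sulforhodamine B protein staining, and results are expressed as percent growth relative to untreated control cells. Negative values denote cytotoxicity.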"}, "MCF7": {"test_system": "MCF7", "assay": "Anticancer activity against human MCF7 cells assessed as cell growth at 100 uM after 48 hrs by SRB assay", "format": "functional", "details": "MCF7, 48 h, read-out: Activity", "procedure,_shortened": "as §1"}, "NCI-H460 [1]": {"test_system": "NCI-H460", "assay": "Anticancer activity against human NCI-H460 cells assessed as cell growth at 100 uM after 48 hrs by SRB assay", "format": "functional", "details": "NCI-H460, 48 h, read-out: Activity", "procedure,_shortened": "as §1"}, "[2]": {"assay": "Acute toxicity in ip dosed white mouse", "format": "organism-based", "details": "in vivo", "procedure,_shortened": "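White male mice, 23-25 g, dosed intraperitoneally with compound dissolved in 0.9% NaCl saline plus 1-2 drops Polysorbate 80 (Tween-80). Solutions prepared immediately before use. Doses ranged 100-1000 mg/kg, testing 4 or 5 doses with 6 animals per dose. LD50 derived by the Litchfield-Wilcoxon method.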"}, "[3]": {"test_system": "Trypanosoma brucei brucei", "assay": "Antitrypanosomal activity against bloodstream form of Trypanosoma brucei brucei strain 90-13 assessed as inhibition of parasite growth at 10 ug/ml after 72 hrs by resazurin reduction test", "format": "functional", "details": "strain 90-13, 72 h", "procedure,_shortened": "(§2)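 Trypanosoma brucei brucei 90-13 bloodstream forms, grown in HMI9 with 10% FCS at 37 °C under 5% CO2. Log-phase parasites were seeded at 10^5 cells/mL with or without inhibitor, with stocks prepared in DMSO. After 72 h, resazurin was added and fluorescence was read at 530/590 nm after a further 4 h. Percent growth inhibition was calculated versus drug-free parasites, with DMSO as control.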"}, "MDA-MB-231": {"test_system": "MDA-MB-231", "assay": "Growth inhibition of human MDA-MB-231/ATCC cells after 48 hrs by SRB assay", "format": "functional", "details": "MDA-MB-231, 48 h", "procedure,_shortened": "(§3)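 NCI five-dose assay against the ~60-cell-line panel (nine cancer types). Tenfold dilutions from 10−4 to 10−8 M were used with continuous 48-h exposure and SRB absorbance readout. Percent growth was computed from time-zero, control and treated absorbances. GI50 is the concentration giving 50% lower net protein increase than controls. Values not reached are reported as beyond the tested range.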"}, "PC-3": {"test_system": "PC-3", "assay": "Growth inhibition of human PC3 cells after 48 hrs by SRB assay", "format": "functional", "details": "PC-3, 48 h", "procedure,_shortened": "as §3"}, "[4]": {"assay": "Growth inhibition of human 786-O cells after 48 hrs by SRB assay", "format": "functional", "details": "786-0, 48 h", "procedure,_shortened": "as §3"}, "M14": {"test_system": "M14", "assay": "Growth inhibition of human M14 cells after 48 hrs by SRB assay", "format": "functional", "details": "M14, 48 h", "procedure,_shortened": "as §3"}, "LOX IMVI": {"test_system": "LOX IMVI", "assay": "Growth inhibition of human LOXIMVI cells after 48 hrs by SRB assay", "format": "functional", "procedure,_shortened": "as §3"}, "U-251": {"test_system": "U-251", "assay": "Growth inhibition of human U251 cells after 48 hrs by SRB assay", "format": "functional", "details": "U-251, 48 h", "procedure,_shortened": "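NCI ~60-cell-line five-dose screen. Cells were preincubated 24-48 h, then given compound at 10-fold dilutions from 10^-4 to 10^-8 M with 48 h continuous exposure. SRB protein stain was read by absorbance at time zero, in untreated control and with drug. GI50 was derived from [(Ti-Tz)/(C-Tz)]x100=50, TGI from Ti=Tz, and LC50 from [(Ti-Tz)/Tz]x100=-50.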"}, "HCT-116": {"test_system": "HCT-116", "assay": "Growth inhibition of human HCT116 cells after 48 hrs by SRB assay", "format": "functional", "details": "HCT-116, 48 h", "procedure,_shortened": "as §3"}, "NCI-H460 [5]": {"test_system": "NCI-H460", "assay": "Growth inhibition of human NCI-H460 cells after 48 hrs by SRB assay", "format": "functional", "details": "NCI-H460, 48 h", "procedure,_shortened": "as §3"}, "NCI-H23": {"test_system": "NCI-H23", "assay": "Growth inhibition of human NCI-H23 cells after 48 hrs by SRB assay", "format": "functional", "details": "NCI-H23, 48 h", "procedure,_shortened": "as §3"}, "HOP-62": {"test_system": "HOP-62", "assay": "Growth inhibition of human HOP62 cells after 48 hrs by SRB assay", "format": "functional", "details": "HOP-62, 48 h", "procedure,_shortened": "as §3"}, "[6]": {"assay": "Growth inhibition of human […] cells after 48 hrs by SRB assay", "format": "functional", "procedure,_shortened": "as §3"}, "MOLT-4": {"test_system": "MOLT-4", "assay": "Growth inhibition of human MOLT4 cells after 48 hrs by SRB assay", "format": "functional", "details": "MOLT-4, 48 h", "procedure,_shortened": "as §3"}, "[7]": {"test_system": "Trypanosoma brucei brucei", "assay": "Antitrypanosomal activity against bloodstream form of Trypanosoma brucei brucei strain 90-13 assessed as inhibition of parasite growth at 1 ug/ml after 72 hrs by resazurin reduction test", "format": "functional", "details": "strain 90-13, 72 h", "procedure,_shortened": "as §2"}, "KM12": {"test_system": "KM12", "assay": "Growth inhibition of human KM12 cells after 48 hrs by SRB assay", "format": "functional", "details": "KM12, 48 h", "procedure,_shortened": "as §3"}, "CCRF-CEM": {"test_system": "CCRF-CEM", "assay": "Growth inhibition of human CCRF-CEM cells after 48 hrs by SRB assay", "format": "functional", "procedure,_shortened": "as §3"}, "[8]": {"assay": "Growth inhibition of human HOP92 cells after 48 hrs by SRB assay", "format": "functional", "details": "HOP-92, 48 h", "procedure,_shortened": "as §3"}, "BT-549": {"test_system": "BT-549", "assay": "Growth inhibition of human BT549 cells after 48 hrs by SRB assay", "format": "functional", "details": "BT-549, 48 h", "procedure,_shortened": "as §3"}, "NCI/ADR-RES": {"test_system": "NCI/ADR-RES", "assay": "Growth inhibition of human NCI/ADR-RES cells after 48 hrs by SRB assay", "format": "functional", "procedure,_shortened": "as §3"}}, "data": [{"compound": "COc1ccc2cc(C(=O)Nc3cccc(C(F)(F)F)c3)sc(=O)c2c1OC", "values": [{"measurement": "growth at 100 µM", "setting": "SF-268", "result": 49, "unit": "%"}, {"measurement": "growth at 100 µM", "setting": "MCF7", "result": 45, "unit": "%"}, {"measurement": "growth at 100 µM", "setting": "NCI-H460 [1]", "result": 4, "unit": "%"}, {"measurement": "LD50", "setting": "[2]", "result": 750, "unit": "mg/kg"}, {"measurement": "inhibition at 10 µg/mL", "setting": "[3]", "result": 5.46, "unit": "%"}, {"measurement": "GI50", "setting": "MDA-MB-231", "result": 2.09, "unit": "µM"}, {"measurement": "TGI", "setting": "MDA-MB-231; read-out: pTGI (converted)", "result": 5.37, "unit": "µM"}, {"measurement": "GI50", "setting": "PC-3", "result": 4.68, "unit": "µM"}, {"measurement": "TGI", "setting": "PC-3; read-out: pTGI (converted)", "result": 19.5, "unit": "µM"}, {"measurement": "GI50", "setting": "[4]", "result": 3.39, "unit": "µM"}, {"measurement": "TGI", "setting": "[4]; read-out: pTGI (converted)", "result": 12.3, "unit": "µM"}, {"measurement": "GI50", "setting": "M14", "result": 7.76, "unit": "µM"}, {"measurement": "TGI", "setting": "M14; read-out: pTGI (converted)", "result": 20, "unit": "µM"}, {"measurement": "GI50", "setting": "LOX IMVI", "result": 6.92, "unit": "µM"}, {"measurement": "TGI", "setting": "LOX IMVI; read-out: pTGI (converted)", "result": 21.9, "unit": "µM"}, {"measurement": "GI50", "setting": "U-251", "result": 3.16, "unit": "µM"}, {"measurement": "TGI", "setting": "U-251; read-out: pTGI (converted)", "result": 11, "unit": "µM"}, {"measurement": "GI50", "setting": "HCT-116", "result": 3.39, "unit": "µM"}, {"measurement": "TGI", "setting": "HCT-116; read-out: pTGI (converted)", "result": 14.5, "unit": "µM"}, {"measurement": "GI50", "setting": "NCI-H460 [5]", "result": 5.37, "unit": "µM"}, {"measurement": "TGI", "setting": "NCI-H460 [5]; read-out: pTGI", "result": "> 100", "unit": "µM"}, {"measurement": "GI50", "setting": "NCI-H23", "result": 6.46, "unit": "µM"}, {"measurement": "TGI", "setting": "NCI-H23; read-out: pTGI (converted)", "result": 18.6, "unit": "µM"}, {"measurement": "GI50", "setting": "HOP-62", "result": 5.37, "unit": "µM"}, {"measurement": "TGI", "setting": "HOP-62; read-out: pTGI (converted)", "result": 16.2, "unit": "µM"}, {"measurement": "GI50", "setting": "[6]", "result": 2.04, "unit": "µM"}, {"measurement": "TGI", "setting": "[6]; read-out: pTGI (converted)", "result": 5.75, "unit": "µM"}, {"measurement": "GI50", "setting": "MOLT-4", "result": 5.62, "unit": "µM"}, {"measurement": "TGI", "setting": "MOLT-4; read-out: pTGI (converted)", "result": 25.7, "unit": "µM"}, {"measurement": "inhibition at 1 µg/mL", "setting": "[7]", "result": -9.98, "unit": "%"}, {"measurement": "GI50", "setting": "KM12", "result": 9.55, "unit": "µM"}, {"measurement": "TGI", "setting": "KM12; read-out: pTGI", "result": "> 100", "unit": "µM"}, {"measurement": "GI50", "setting": "CCRF-CEM", "result": 12, "unit": "µM"}, {"measurement": "TGI", "setting": "CCRF-CEM; read-out: pTGI (converted)", "result": 91.2, "unit": "µM"}, {"measurement": "GI50", "setting": "[8]", "result": 3.02, "unit": "µM"}, {"measurement": "TGI", "setting": "[8]; read-out: pTGI (converted)", "result": 10, "unit": "µM"}, {"measurement": "GI50", "setting": "BT-549", "result": 2.45, "unit": "µM"}, {"measurement": "TGI", "setting": "BT-549; read-out: pTGI (converted)", "result": 7.08, "unit": "µM"}, {"measurement": "GI50", "setting": "NCI/ADR-RES", "result": 8.43, "unit": "µM"}, {"measurement": "TGI", "setting": "NCI/ADR-RES; read-out: pTGI (converted)", "result": 21.9, "unit": "µM"}]}]}
